Converted amounts (≈) assume the structure as drawn.
Tests used:
Assay type in all cases: functional
[1] = test system: Mammalian orthoreovirus 1; test: Compound was tested for the concentration required to reduce reovirus type 1 induced cytopathogenicity by 50% in Vero cell cultures
Sindbis virus [2] = test: Compound was tested for the concentration required to reduce sindbis virus induced cytopathogenicity by 50% in Vero cell cultures
Poliovirus 1 = test: Concentration required to reduce polio virus type 1 induced cytopathogenicity by 50% in HeLa cell cultures.; conditions: Enterovirus C
Vero [3] = test: Compound was tested for the concentration required to cause a microscopically detectable alteration in normal cell morphology in Vero cell cultures; conditions: Chlorocebus sabaeus, read-out: Min cytotoxic concentration
In short: (§1)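 Uninfected cell monolayers were run in parallel with the antiviral assays and exposed to compound for the same period as the infected cultures. The end point was the lowest concentration giving a microscopically detectable disruption of normal cell morphology.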

Human respirovirus 3 [4] = test: Compound was tested for the concentration required to reduce parainfluenza virus type 3 induced cytopathogenicity by 50% in Vero cell cultures
Human alphaherpesvirus 1 [5] = test: Compound was tested for the concentration required to reduce HSV-1 (KOS) induced cytopathogenicity by 50% in primary rabbit kidney cell cultures
Human alphaherpesvirus 2 [6] = test: Compound was tested for the concentration required to reduce HSV-2 (G) induced cytopathogenicity by 50% in primary rabbit kidney cell cultures
L1210 = test: Dose required to inhibit proliferation of L-1210 Cells by 50%; conditions: Mus musculus, read-out: ID50 (the source's name)
In short: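 Inhibition of proliferation of murine leukemia L-1210 cells in exponential growth phase. ID50 is the dose inhibiting cell proliferation by 50%, given plus or minus standard deviation.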

Coxsackievirus B4 [7] = test: Compound was tested for the concentration required to reduce coxsackie virus B4 induced cytopathogenicity by 50% in HeLa cell cultures; conditions: Enterovirus B
[8] = test system: Vesicular stomatitis virus; test: Compound was tested for the concentration required to reduce vesicular stomatitis virus induced cytopathogenicity by 50% in HeLa cell cultures
Oryctolagus cuniculus [9] = organism: Oryctolagus cuniculus; test: Compound was tested for the concentration required to cause a microscopically detectable alteration in normal cell morphology in primary rabbit kidney cell cultures; conditions: read-out: Min cytotoxic concentration; in short: as §1
Coxsackievirus B4 [10] = test: Compound was tested for the concentration required to reduce coxsackie virus B4 induced cytopathogenicity by 50% in Vero cell cultures; conditions: Enterovirus B
[11] = test system: Vesicular stomatitis virus; test: Compound was tested for the concentration required to reduce vesicular stomatitis virus induced cytopathogenicity by 50% in primary rabbit kidney cell cultures
HeLa [12] = test: Compound was tested for the concentration required to cause a microscopically detectable alteration in normal cell morphology in HeLa cell cultures; conditions: Homo sapiens, read-out: Min cytotoxic concentration; in short: as §1
Sindbis virus [13] = test: Concentration required to reduce sindbis virus induced cytopathogenicity by 50% in vero cell cultures.
Oryctolagus cuniculus [14] = organism: Oryctolagus cuniculus; test: Concentration required to cause a microscopically detectable alteration in cell morphology in primary rabbit kidney cell cultures.; conditions: read-out: Min cytotoxic concentration; in short: as §1
Coxsackievirus B4 [15] = test: Concentration required to reduce coxsackie virus 4 induced cytopathogenicity by 50% in HeLa cell cultures.; conditions: Enterovirus B
[16] = test system: Vesicular stomatitis virus; test: Concentration required to reduce vesicular stomatitis virus induced cytopathogenicity by 50% in primary rabbit kidney cell cultures.
[17] = test system: Vesicular stomatitis virus; test: Concentration required to reduce vesicular stomatitis virus induced cytopathogenicity by 50% in HeLa cell cultures.
[18] = test system: Mammalian orthoreovirus 1; test: Concentration required to reduce reovirus type 1 induced cytopathogenicity by 50% in vero cell cultures.
Human alphaherpesvirus 1 [19] = test: Concentration required to reduce HSV-1 (KOS) induced cytopathogenicity by 50% in primary rabbit kidney cell cultures.
Human alphaherpesvirus 2 [20] = test: Concentration required to reduce HSV-2 (G) induced cytopathogenicity by 50% in primary rabbit kidney cell cultures.
HeLa [21] = test: Concentration required to cause a microscopically detectable alteration in cell morphology in HeLa cell cultures.; conditions: Homo sapiens, read-out: Min cytotoxic concentration; in short: as §1
Human respirovirus 3 [22] = test: Concentration required to reduce parainfluenza virus type 3 induced cytopathogenicity by 50% in vero cell cultures.
Vero [23] = test: Concentration required to cause a microscopically detectable alteration in cell morphology in vero cell cultures.; conditions: Chlorocebus sabaeus, read-out: Min cytotoxic concentration; in short: as §1
Coxsackievirus B4 [24] = test: Concentration required to reduce coxsackie virus B4 induced cytopathogenicity by 50% in vero cell cultures.; conditions: Enterovirus B

Structure (SMILES) | MIC (Poliovirus 1) [µg/mL] | IC50 (L1210) [µg/mL] | MIC (Sindbis virus [13]) [µg/mL] | MCC (Oryctolagus cuniculus [14]) [µg/mL] | MIC (Coxsackievirus B4 [15]) [µg/mL] | MIC [16] [µg/mL] | MIC [17] [µg/mL] | MIC [18] [µg/mL] | MIC (Human alphaherpesvirus 1 [19]) [µg/mL] | MIC (Human alphaherpesvirus 2 [20]) [µg/mL] | MCC (HeLa [21]) [µg/mL] | MIC (Human respirovirus 3 [22]) [µg/mL] | MCC (Vero [23]) [µg/mL] | MIC (Coxsackievirus B4 [24]) [µg/mL] | further results
Nc1ncnc2c1ncn2C[C@@H](O)CO | > 400 | 170 (≈ 813 µM) | – | – | – | – | – | – | – | – | – | – | – | – | MIC [1]: 70 µg/mL (≈ 335 µM); MIC (Sindbis virus [2]): > 400 µg/mL; MCC (Vero [3]): > 400 µg/mL; MIC (Human respirovirus 3 [4]): 20 µg/mL (≈ 95.6 µM); MIC (Human alphaherpesvirus 1 [5]): > 400 µg/mL; MIC (Human alphaherpesvirus 2 [6]): > 400 µg/mL; MIC (Coxsackievirus B4 [7]): > 400 µg/mL; MIC [8]: 10 µg/mL (≈ 47.8 µM); MCC (Oryctolagus cuniculus [9]): ≥ 400 µg/mL; MIC (Coxsackievirus B4 [10]): 400 µg/mL (≈ 1910 µM); MIC [11]: 10 µg/mL (≈ 47.8 µM); MCC (HeLa [12]): > 400 µg/mL
Nc1ncnc2c1cc(Br)n2C1O[C@H](CO)[C@@H](O)[C@H]1O (stereo not given in full) | 150 (≈ 435 µM) | 36.5 (≈ 106 µM) | > 200 | > 400 | > 200 | 300 (≈ 869 µM) | 400 (≈ 1160 µM) | 70 (≈ 203 µM) | > 400 | > 400 | 400 | 70 (≈ 203 µM) | 400 | 70 (≈ 203 µM) | –
Nc1ncnc2c1c(Br)c(Br)n2C1O[C@H](CO)[C@@H](O)[C@H]1O (stereo not given in full) | > 10 | 2.31 (≈ 5.45 µM) | > 10 | 100 | > 10 | > 40 | > 10 | 10 (≈ 23.6 µM) | > 100 | > 40 | 40 | > 10 | 40 | 10 (≈ 23.6 µM) | –
Nc1ncnc2c1c(CCCO)cn2C1O[C@H](CO)[C@@H](O)[C@H]1O (stereo not given in full) | 7 (≈ 21.6 µM) | 1.28 (≈ 3.95 µM) | > 10 | > 40 | 7 (≈ 21.6 µM) | 7 (≈ 21.6 µM) | 2 (≈ 6.17 µM) | 2 (≈ 6.17 µM) | 7 (≈ 21.6 µM) | > 10 | 40 | 2 (≈ 6.17 µM) | 40 | 7 (≈ 21.6 µM) | –
Nc1ncnc2c1c(/C=C/Br)cn2C1O[C@H](CO)[C@@H](O)[C@H]1O (stereo not given in full) | > 1 | 7.84 (≈ 21.1 µM) | > 1 | > 4 | > 1 | > 1 | > 1 | 1 (≈ 2.69 µM) | > 1 | > 1 | 4 | 1 (≈ 2.69 µM) | 4 | > 1 | –
Nc1ncnc2c1c(Cl)c(Cl)n2C1O[C@H](CO)[C@@H](O)[C@H]1O (stereo not given in full) | > 10 | 10.1 (≈ 30.1 µM) | > 10 | 40 | > 10 | > 40 | > 10 | > 10 | > 40 | > 40 | 40 | > 10 | 40 | > 10 | –
N#C/C=C/c1cn(C2O[C@H](CO)[C@@H](O)[C@H]2O)c2ncnc(N)c12 (stereo not given in full) | 4 (≈ 12.6 µM) | 1.36 (≈ 4.29 µM) | > 40 | 100 | 1 (≈ 3.15 µM) | 20 (≈ 63 µM) | 0.4 (≈ 1.26 µM) | 20 (≈ 63 µM) | 2 (≈ 6.3 µM) | 20 (≈ 63 µM) | 4 | 7 (≈ 22.1 µM) | 100 | > 10 | –
CC(O)c1cn(C2O[C@H](CO)[C@@H](O)[C@H]2O)c2ncnc(N)c12 (stereo not given in full) | 0.2 (≈ 0.645 µM) | 0.111 (≈ 0.358 µM) | 7 (≈ 22.6 µM) | 10 | 0.7 (≈ 2.26 µM) | 0.4 (≈ 1.29 µM) | 0.2 (≈ 0.645 µM) | 0.4 (≈ 1.29 µM) | 2 (≈ 6.45 µM) | 7 (≈ 22.6 µM) | 40 | 0.7 (≈ 2.26 µM) | 40 | 2 (≈ 6.45 µM) | –
COC(C)c1cn(C2O[C@H](CO)[C@@H](O)[C@H]2O)c2ncnc(N)c12 (stereo not given in full) | 0.7 (≈ 2.16 µM) | 0.404 (≈ 1.25 µM) | > 40 | 100 | 0.7 (≈ 2.16 µM) | > 40 | > 10 | > 1 | 20 (≈ 61.7 µM) | > 40 | 10 | 2 (≈ 6.17 µM) | 100 | 2 (≈ 6.17 µM) | –
C/C=C/Cc1cn(C2O[C@H](CO)[C@@H](O)[C@H]2O)c2ncnc(N)c12 (stereo not given in full) | 0.2 (≈ 0.624 µM) | 0.63 (≈ 1.97 µM) | > 40 | 200 | 0.2 (≈ 0.624 µM) | > 40 | 0.07 (≈ 0.219 µM) | 2 (≈ 6.24 µM) | 20 (≈ 62.4 µM) | 150 (≈ 468 µM) | 1 | > 1 | 100 | 2 (≈ 6.24 µM) | –
CCCCc1cn(C2O[C@H](CO)[C@@H](O)[C@H]2O)c2ncnc(N)c12 (stereo not given in full) | > 40 | 81.6 (≈ 253 µM) | > 40 | 40 | > 40 | > 40 | > 40 | > 40 | > 40 | > 40 | > 40 | 20 (≈ 62 µM) | > 100 | > 40 | –
Nc1ncnc2c1c(Br)cn2[C@@H]1O[C@H](CO)[C@@H](O)[C@H]1O | > 0.4 | 0.587 (≈ 1.7 µM) | > 0.4 | 1 | > 0.4 | > 1 | > 0.4 | > 0.4 | > 1 | > 1 | 1 | > 0.4 | 0.4 | > 0.4 | –
Nc1nccc2c1ncn2[C@@H]1C[C@H](CO)[C@H](O)C1O (stereo not given in full) | > 400 | – | 20 (≈ 75.7 µM) | > 200 | > 400 | 0.07 (≈ 0.265 µM) | 0.7 (≈ 2.65 µM) | 2 (≈ 7.57 µM) | > 400 | 300 (≈ 1140 µM) | > 400 | 2 (≈ 7.57 µM) | > 100 | 2 (≈ 7.57 µM) | –
Nc1ncnc2c1c(Cl)cn2[C@@H]1O[C@H](CO)[C@@H](O)[C@H]1O | 1 (≈ 3.33 µM) | 0.014 (≈ 0.0466 µM) | > 1 | 4 | > 0.4 | > 1 | > 1 | 0.7 (≈ 2.33 µM) | > 1 | > 1 | 4 | > 1 | 4 | > 1 | –
Nc1ncnc2c1c(I)cn2[C@@H]1O[C@H](CO)[C@@H](O)[C@H]1O [IODOTUBERCIDIN] | > 0.4 | 1.25 (≈ 3.19 µM) | > 0.4 | 1 | > 0.4 | > 0.4 | > 0.4 | > 0.4 | 0.02 (≈ 0.051 µM) | > 1 | 1 | > 0.4 | 1 | > 0.4 | –
NC(=O)c1ncn([C@@H]2O[C@H](CO)[C@@H](O)[C@H]2O)n1 [RIBAVIRIN] | 7 (≈ 28.7 µM) | 3.18 (≈ 13 µM) | 150 (≈ 614 µM) | > 400 | 20 (≈ 81.9 µM) | 70 (≈ 287 µM) | 4 (≈ 16.4 µM) | 20 (≈ 81.9 µM) | > 400 | > 400 | > 400 | 20 (≈ 81.9 µM) | > 400 | > 400 | –
NC(=O)c1cn([C@@H]2O[C@H](CO)[C@@H](O)[C@H]2O)c2ncnc(N)c12 [SANGIVAMYCIN] | 0.07 (≈ 0.226 µM) | 0.019 (≈ 0.0614 µM) | 0.2 (≈ 0.647 µM) | > 10 | > 0.04 | 0.02 (≈ 0.0647 µM) | 0.04 (≈ 0.129 µM) | > 0.1 | 0.07 (≈ 0.226 µM) | 0.07 (≈ 0.226 µM) | 0.4 | 0.02 (≈ 0.0647 µM) | 0.4 | 0.02 (≈ 0.0647 µM) | –
N#Cc1cn([C@@H]2O[C@H](CO)[C@@H](O)[C@H]2O)c2ncnc(N)c12 [TOYOCAMYCIN] | > 0.01 | 0.006 (≈ 0.0206 µM) | > 0.01 | > 0.04 | > 0.01 | > 1 | 0.07 (≈ 0.24 µM) | > 0.01 | > 0.04 | 0.07 (≈ 0.24 µM) | > 0.4 | > 0.01 | 0.04 | > 0.01 | –
Nc1ncnc2c1ccn2[C@@H]1O[C@H](CO)[C@@H](O)[C@H]1O [TUBERCIDIN] | 0.007 (≈ 0.0263 µM) | 0.04 (≈ 0.15 µM) | 0.2 (≈ 0.751 µM) | 0.4 | 0.2 (≈ 0.751 µM) | 0.007 (≈ 0.0263 µM) | 0.007 (≈ 0.0263 µM) | 0.07 (≈ 0.263 µM) | 0.07 (≈ 0.263 µM) | 0.2 (≈ 0.751 µM) | 0.4 | 0.07 (≈ 0.263 µM) | 0.4 | 0.2 (≈ 0.751 µM) | –
